Test results published in the RNAGym collection of RNA variant scans (doi:10.1126/science.aae0568).
Fewer inactive variants are shown than the library holds.

B1: tRNA (parent)
chain: GUUCCGUUGGCGUAAUGGUAACGCGUCUCCCUCCUAAGGAGAAGACUGCGGGUUCGAGUCCCGUACGGAACG

Variants of: B1
Test: yeast fitness relative to wild type (ratio to wild type); higher = fitter; tRNA-Arg(CCU), competitive growth, 37 C, YPD
How it was run: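 Gene amplicons from the start population and from each of six end populations were read by 100-nucleotide paired-end sequencing. Those end populations came from pooled Saccharomyces cerevisiae strains carrying tRNA-Arg(CCU) gene variants at the native locus, competed in YPD at 37°C for 24 hours. Fitness relative to wild type was worked out from changes in genotype frequencies. Genotypes needed ≥ 100 starting reads, and estimates < 0.5 were set to 0.5.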

Going from GUUCCGUUGGCGUUAUGGUAACGCGUCUCCAUCCUAAGGAGAAGACUGCGGGUUCGAGUACCGUACGGAACG [A14U C31A C60A] to GUUCCGUUGGGGUAAUGGUAACGUGUCUCCCUCCUAAGGAGAAGACUCCGGGUUCGAGUCCCGUACGGAACG [C11G C24U G48C], the yeast fitness rises from 0.514 to 0.541.

Compared with GUUCUGUUGGUGUAAUGGUAACGCGUCUCCCUCCUUAGGAGAAGACUGCGGGUUCGAGUCCCGUAUGGAACG [C5U C11U A36U C66U], GUUUCGUUGGCGUAAUGGUAACGCGUCUCCCUCCUAAGGAGAAGACUGCGGAUUCGAGACCCGUACGGAACG [C4U G52A U59A] is higher in yeast fitness: no more than 0.5 for the first, 0.592 for the second.

First: GUUCCGUUGGCGUAAUGGUAACGAGUUGCCCUCCUAAGGAGAAGACUGCGGGUUCGAGUCCCGUACGGAACG [C24A C27U U28G]
Second: GUUCCGUUGGCGUAAUGGUAAAGGGUCUCCCUCCUAAGGAGAAGACUGCGGAUUCGAGUCCCGUACCAAACG [C22A C24G G52A G67C G68A]
The yeast fitness of the first is higher: 0.511 for the first, no more than 0.5 for the second.

Going from GUUCCGUUGGCGUAAUGGUAACGCGUCUCCCUCCUAAGGAGAAGACUGCGGGUUAGUGUCCCGUAUGGAACG [C55A A57U C66U] to GUUCCGUAGGCGUAAUGGUAACGCGUCUCCCUCCUAAGGAGAAGACUGCGGGUUCGAGUCUCCUGCGGAACG [U8A C61U G63C A65G], the yeast fitness falls from 0.574 to no more than 0.5.

Going from GUUCGGUUGGCGUAAUGGUAACGCAUCUCCCUCAUAAGGAGAAGACUGGAGGUUCGAGUCCCGUACGGAACG [C5G G25A C34A C49G G50A] to GUUCCGUUGGCGUAAUGGUAACGCGUCUCCCUCCUAAGGAGAAGAUUACGGGUUCGAGUCCCGUACGGAACG [C46U G48A], the yeast fitness rises from no more than 0.5 to 0.93.

Going from GUUCCGUUGGCGUAAAGGUAACGCGUCUCCCUUCUGACGAGAAGACUGCGGGUUCGAGUCCCGUACGGAACG [U16A C33U A36G G38C] to GUUCCGUUGGCGUAAUGGCAACGCGUCUCACUCCUAAGGAGAAGACUGCGGGUUCGAGUCCCGUACGGAACG [U19C C30A], the yeast fitness rises from no more than 0.5 to 1.03.

GUUCCGUUGGCGUAAUGGUAAAGCGUCUCCCUGCUAAGGAGAAGACUGCGGGUUCGAGUACCGUAGGGAACG [C22A C33G C60A C66G] and GUACCGUUGGCGUAGUGGAAACGCGUCUCCCUCCUAAGGAAAAGACUGCAGGUUCGAGUCCCGUACGGAACG [U3A A15G U19A G41A G50A] cannot be ordered by yeast fitness: no more than 0.5 for the first, no more than 0.5 for the second.

Going from GUUCCGUUGGCGUAAUGGUAACGCGUCUCCCUCCUAAGCAGAAGACUGCGGGUUCGAGUGCCGUACGGAUCG [G39C C60G A70U] to GUUCCGUUGGCGUAAUGGUAACGCGUCUCCCUCCUAAGGAGAAGACUGUGGGUUAGAGUCCCGUAUGGAACG [C49U C55A C66U], the yeast fitness falls from 0.524 to 0.514.

Going from GUUCGGUUGGCGUAAUGGUAACGCGUCUCCCUCCUAAGGAGAAGACUGCGGGUUCGAGGCCCGUGCGGAACG [C5G U59G A65G] to GUUCCGUUGGCAUAAUGGUAACGCGUCUCGCUCCUAAGGAGAAGACUGAGAGUUCGAGUCCCGUACGGAACG [G12A C30G C49A G51A], the yeast fitness falls from 0.614 to no more than 0.5.

Compared with GUUACGUUGGCGUAUUGGUAACGCGUCUCCCUCCUAAGGAGAAGACUACGGGUUCGAGUCCCGUACGGAACG [C4A A15U G48A], GUUCCGUUGGCGUAAUGGUAACGCGUCUCCCUCCUAACGAGAAGACUGCGGGUUCGAGUCCCAUACGGAACG [G38C G63A] is higher in yeast fitness: 0.559 for the first, 0.674 for the second.

Compared with GUUCCGUUGGCGUAAUCGUAAAGGGUCCCCCUACUAAGGAGAAGACUGCGGGUUCGAGUCCCGUACGGAACG [G17C C22A C24G U28C C33A], GUUCAGUUGGCGUAAAGGUAACGCGUCUCCCUCCUAAGGAGAAGUCUGCGGGUUCGAGUCCCGUACGGAACG [C5A U16A A45U] is higher in yeast fitness: no more than 0.5 for the first, 0.593 for the second.

Going from GUUCCCUUGGCGUAAUGGUAACGCGUCUCCCUCCUAAGGAGAAGACUGUGGGUUCGAGUCCCGUACGGAACG [G6C C49U] to GUUCCGUUGGCGUAAUGGUAAGGCGUCUCCCUCCUAAGGAGAAGACUGCGGGUUCGUGUCCCCUACGGAACG [C22G A57U G63C], the yeast fitness falls from 0.965 to no more than 0.5.

GUUCUGUUGGCGUAAUGGUAACGCGUCUCCCUCCUAAGGAGAAGACUGCGGGUACGAGUCCCGUACGGUACG [C5U U54A A69U] and GUUCCGUUAGCGUAAUGGUAAGGCGUCUCCUUCCUAAGGAGAAGACUGCGGGUUCGAGUCACGUCAGGAACG [G9A C22G C31U C61A A65C C66A] cannot be ordered by yeast fitness: no more than 0.5 for the first, no more than 0.5 for the second.

Compared with GUUCCGUUGGCGUAAUGGUAACGCGUCUCCCUCCUAUGGAGAAGACUGCGGGUUCGAGUCCCGCACGGAACG [A37U U64C], GUUCCGCUGGCGUAAUGGUAACGCGUCUCCCUCCUAAGGAGAAGACGGCGGGUUCGAGUCCCGUACGUAACG [U7C U47G G68U] is lower in yeast fitness: 0.77 for the first, no more than 0.5 for the second.

Going from GUUCCGUUGGGGUAAUGGUAUCGCGUCUCCCUCCAAAGGAGAAGACUGCGGGUUCGAGUCCCGUACGGAACG [C11G A21U U35A] to GUUCCGGUGGCGUAAUGGUAUCGCGUCUCCCUCCUAAGGAGAAGACUGCGGGUUCGAGUCCCGUACGGAACG [U7G A21U], the yeast fitness rises from no more than 0.5 to 0.717.

First: GUUCCGUUGGCGUAUUGGCAACGCGUCUCCAUCCUAAGGACAAGACUGCGGGUUCGAGUCCCGUACGGAACG [A15U U19C C31A G41C]
Second: GUUCCGUUGGCGUAAUGGUAACGCGUCUCUCUCCUAAGGUGAAGACUGCGGGUUCGAGUCCCGUACGGAACG [C30U A40U]
The yeast fitness of the first is lower: 0.596 for the first, 0.965 for the second.

First: GUUCCGUUGGCGCAAUGGUAACGCGUCUCCCUCCUAAGGUGAAGACUGCGGGUUCGAGUCCCGUACGGAACG [U13C A40U]
Second: GUUCCGUUAGAGUAAUGGUAACGCGUCUCACUCCUAAGGAGCAGACUGCGGGUUCGAGUCCCGUACCGAACG [G9A C11A C30A A42C G67C]
The yeast fitness of the first is higher: 1.03 for the first, no more than 0.5 for the second.

GUCUCGUUGGCGUAAUGGUAACGCGUCUCCCUCCUAAGGAGAUGACUGCGGGUUCGAAUCCCGUACGGAACG [U3C C4U A43U G58A] and GUUCCGUUGGCGUAAUGGUAACGCGUUUCCCCCCUAAGGAAUAAAUUGCGGGUUCGAAUUCCGUACGGAACG [C27U U32C G41A A42U G44A C46U G58A C60U] cannot be ordered by yeast fitness: no more than 0.5 for the first, no more than 0.5 for the second.

First: GUACCGUUGGGGUCAUGGUAACGGGUCUCCCUCCUAAGGAGAAGACUGCGGGUUCGAGUCCCGUACGGAACG [U3A C11G A14C C24G]
Second: GUUCCGUUGGCGUAAUGGUAACGCGUCUCCCUCCUAAGGAGCAGACAGCGGAUUCGAGUCCCGUACGGAACG [A42C U47A G52A]
The yeast fitness of the first is higher: 0.653 for the first, no more than 0.5 for the second.
